Measurements published in ChEMBL document CHEMBL1147105, “In vitro and in vivo activities of PD 0305970 and PD 0326448, new bacterial gyrase/topoisomerase inhibitors with potent antibacterial activities versus multidrug-resistant gram-positive and fastidious organism groups” (2007).
In brackets after ≈: the same amount, converted by molar mass.

Legend:
[1] = system: Enterococcus faecalis; assay: Antibacterial activity against Enterococcus faecalis; assay type: functional
How it was run: (§1)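 Broth microdilution MIC per CLSI guidelines, incubated at 35°C. Cation-adjusted Mueller-Hinton broth for nonfastidious organisms and staphylococci. Streptococci tested in the same broth with 3% lysed horse blood. Anaerobes tested in supplemented Brucella broth inside an anaerobe chamber (5% CO2, 5% H2, 90% N2), read after 48 h. Strains were mainly recent clinical isolates with confirmed identity.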

[2] = system: Shigella sonnei; assay: Antibacterial activity against Shigella sonnei; assay type: functional
How it was run: (§2)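 Broth microdilution MIC following CLSI guidelines, in cation-adjusted Mueller-Hinton broth, incubated at 35°C. Recent clinical isolates and reference strains, with identity confirmed by automated and standard microbiological methods. Results reported as MIC range, MIC50 and MIC90.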

[3] = system: Haemophilus influenzae; assay: Antibacterial activity against beta-lactamase negative Haemophilus influenzae; assay type: functional
How it was run: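 Broth microdilution MIC following CLSI guidelines, in Haemophilus test medium at 35°C.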

[4] = system: Burkholderia cepacia; assay: Antibacterial activity against Burkholderia cepacia; assay type: functional; how it was run: as §2
[5] = system: Proteus mirabilis; assay: Antibacterial activity against Proteus mirabilis; assay type: functional; how it was run: as §2
[6] = system: Staphylococcus haemolyticus; assay: Antibacterial activity against Staphylococcus haemolyticus; assay type: functional
How it was run: (§3)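 Broth microdilution MIC following CLSI guidelines, in cation-adjusted Mueller-Hinton broth containing 3% lysed horse blood, incubated at 35°C. Clinical isolates with identity confirmed. Reported as MIC range, MIC50 and MIC90.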

[7] = system: Enterococcus gallinarum; assay: Antibacterial activity against Enterococcus gallinarum; assay type: functional
[8] = system: Peptoniphilus asaccharolyticus; assay: Antibacterial activity against Peptostreptococcus asaccharolyticus; assay type: functional
How it was run: (§4)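 Anaerobic broth microdilution MIC following CLSI guidelines, in supplemented Brucella broth. Run in an anaerobe chamber under 5% CO2, 5% H2 and 90% N2 at 35°C, and read after 48 h. Reported as MIC range, MIC50 and MIC90.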

[9] = system: Prevotella corporis; assay: Antibacterial activity against Prevotella corporis; assay type: functional; how it was run: as §4
[10] = system: Salmonella enteritidis; assay: Antibacterial activity against Salmonella enterica serovar Enteritidis; assay type: functional, Salmonella enterica subsp. enterica serovar Enteritidis; how it was run: as §2
[11] = system: Neisseria meningitidis; assay: Antibacterial activity against Neisseria meningitidis; assay type: functional
How it was run: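 MIC by broth microdilution in gonococcal broth, incubated at 35°C in 5% CO2. Reported as MIC range, MIC50 and MIC90.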

[12] = system: Stenotrophomonas maltophilia; assay: Antibacterial activity against Stenotrophomonas maltophilia; assay type: functional; how it was run: as §2
[13] = system: Enterococcus faecium; assay: Antibacterial activity against Enterococcus faecium; assay type: functional; how it was run: as §1
[14] = system: Listeria monocytogenes; assay: Antibacterial activity against Listeria monocytogenes; assay type: functional; how it was run: as §3
[15] = system: Pseudomonas aeruginosa; assay: Antibacterial activity against Pseudomonas aeruginosa; assay type: functional; how it was run: as §2
[16] = system: Enterococcus casseliflavus; assay: Antibacterial activity against Enterococcus casseliflavus; assay type: functional
[17] = system: Finegoldia magna; assay: Antibacterial activity against Peptostreptococcus magnus; assay type: functional; how it was run: as §4
[18] = system: Staphylococcus warneri; assay: Antibacterial activity against Staphylococcus warneri; assay type: functional; how it was run: as §2
[19] = system: Prevotella bivia; assay: Antibacterial activity against Prevotella bivia; assay type: functional; how it was run: as §4
[20] = system: Prevotella buccae; assay: Antibacterial activity against Prevotella buccae; assay type: functional; settings: Segatella buccae; how it was run: as §4
[21] = system: Klebsiella pneumoniae; assay: Antibacterial activity against Klebsiella pneumoniae; assay type: functional; how it was run: as §2
[22] = system: Streptococcus viridans; assay: Antibacterial activity against Streptococcus viridans; assay type: functional
How it was run: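 Broth microdilution MIC following CLSI guidelines, in cation-adjusted Mueller-Hinton broth with 3% lysed horse blood. Plates incubated at 35°C. Clinical isolates and reference strains, with identity confirmed by standard microbiological methods.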

[23] = system: Fusobacterium nucleatum; assay: Antibacterial activity against Fusobacterium nucleatum; assay type: functional; how it was run: as §4
[24] = system: Staphylococcus aureus; assay: Antibacterial activity against vancomycin-intermediate Staphylococcus aureus; assay type: functional; how it was run: as §1
[25] = system: Enterococcus faecalis; assay: Antibacterial activity against beta-lactamase positive Enterococcus faecalis; assay type: functional
How it was run: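 MIC by CLSI broth microdilution for nonfastidious organisms, in cation-adjusted Mueller-Hinton broth incubated at 35°C.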

[26] = system: Moraxella catarrhalis; assay: Antibacterial activity against beta-lactamase negative Moraxella catarrhalis; assay type: functional

SMILES: C[C@H]1NCc2cc(-c3ccc4c(=O)c(C(=O)O)cn(C5CC5)c4c3OC(F)F)ccc21 [GARENOXACIN]
- MIC90 [1]: 4 µg/mL (≈ 9.38 µM)
- MIC50 [2]: 0.03 µg/mL (≈ 0.0704 µM)
- MIC90 [2]: 0.125 µg/mL (≈ 0.293 µM)
- MIC50 [3]: 0.008 µg/mL (≈ 0.0188 µM)
- MIC90 [3]: 0.03 µg/mL (≈ 0.0704 µM)
- MIC50 [4]: 32 µg/mL (≈ 75 µM)
- MIC90 [4]: > 64 µg/mL
- MIC50 [5]: 0.5 µg/mL (≈ 1.17 µM)
- MIC90 [5]: 16 µg/mL (≈ 37.5 µM)
- MIC50 [6]: 0.06 µg/mL (≈ 0.141 µM)
- MIC90 [6]: 4 µg/mL (≈ 9.38 µM)
- MIC50 [7]: 0.25 µg/mL (≈ 0.586 µM)
- MIC90 [7]: 0.2 µg/mL (≈ 0.469 µM)
- MIC [8]: 0.015 µg/mL (≈ 0.0352 µM)
- MIC50 [9]: 0.25 µg/mL (≈ 0.586 µM)
- MIC90 [9]: 1 µg/mL (≈ 2.35 µM)
- MIC50 [10]: 0.03 µg/mL (≈ 0.0704 µM)
- MIC90 [10]: 0.125 µg/mL (≈ 0.293 µM)
- MIC50 [11]: 0.004 µg/mL (≈ 0.00938 µM)
- MIC90 [11]: 0.004 µg/mL (≈ 0.00938 µM)
- MIC50 [12]: 4 µg/mL (≈ 9.38 µM)
- MIC90 [12]: 8 µg/mL (≈ 18.8 µM)
- MIC50 [13]: 8 µg/mL (≈ 18.8 µM)
- MIC90 [13]: 32 µg/mL (≈ 75 µM)
- MIC50 [14]: 0.25 µg/mL (≈ 0.586 µM)
- MIC90 [14]: 0.5 µg/mL (≈ 1.17 µM)
- MIC50 [15]: 2 µg/mL (≈ 4.69 µM)
- MIC90 [15]: > 64 µg/mL
- MIC50 [16]: 0.25 µg/mL (≈ 0.586 µM)
- MIC90 [16]: 0.5 µg/mL (≈ 1.17 µM)
- MIC [17]: 0.015 µg/mL (≈ 0.0352 µM)
- MIC [18]: 0.03 µg/mL (≈ 0.0704 µM)
- MIC50 [19]: 0.25 µg/mL (≈ 0.586 µM)
- MIC90 [19]: 1 µg/mL (≈ 2.35 µM)
- MIC50 [20]: 0.25 µg/mL (≈ 0.586 µM)
- MIC90 [20]: 1 µg/mL (≈ 2.35 µM)
- MIC50 [21]: 0.25 µg/mL (≈ 0.586 µM)
- MIC90 [21]: 1 µg/mL (≈ 2.35 µM)
- MIC50 [22]: 0.125 µg/mL (≈ 0.293 µM)
- MIC90 [22]: 0.25 µg/mL (≈ 0.586 µM)
- MIC [23]: 0.125 µg/mL (≈ 0.293 µM)
- MIC [24]: 1 µg/mL (≈ 2.35 µM)
- MIC [25]: 0.125 µg/mL (≈ 0.293 µM)
- MIC50 [26]: 0.03 µg/mL (≈ 0.0704 µM)
- MIC90 [26]: 0.03 µg/mL (≈ 0.0704 µM)
